Laboratory results: ChEMBL document CHEMBL1126593, “Inactivation of monoamine oxidase B by analogues of the anticonvulsant agent milacemide (2-(n-pentylamino)acetamide)” (J Med Chem, 1993)

How the values were obtained:
[1] = target: T1, Amine oxidase [flavin-containing] B (Bos taurus, UniProt P56560); test: Kinetic constant was calculated by inhibition of monoamino oxidase B (MAO B)
T1 sequence (P56560 whole entry): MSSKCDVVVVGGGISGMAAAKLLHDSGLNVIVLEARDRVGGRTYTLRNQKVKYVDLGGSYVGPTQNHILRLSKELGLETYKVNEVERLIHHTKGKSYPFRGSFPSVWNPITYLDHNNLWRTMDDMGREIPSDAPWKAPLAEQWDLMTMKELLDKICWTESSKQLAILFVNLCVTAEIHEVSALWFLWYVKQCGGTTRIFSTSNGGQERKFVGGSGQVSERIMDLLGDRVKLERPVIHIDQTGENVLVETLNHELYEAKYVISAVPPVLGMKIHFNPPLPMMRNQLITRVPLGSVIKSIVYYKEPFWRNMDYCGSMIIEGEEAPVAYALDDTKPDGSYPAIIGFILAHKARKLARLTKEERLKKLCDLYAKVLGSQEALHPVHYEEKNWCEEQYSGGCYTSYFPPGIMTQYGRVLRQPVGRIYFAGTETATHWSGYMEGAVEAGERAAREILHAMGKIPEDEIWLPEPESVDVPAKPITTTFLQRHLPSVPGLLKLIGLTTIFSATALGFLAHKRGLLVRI
In short: (§1)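 Bovine liver MAO B (isolated by published method), 25 °C, 100 mM Tris-HCl pH 9.00. Enzyme incubated with several inactivator concentrations; aliquots withdrawn periodically and residual activity read by benzylamine oxidation (OD change at 250 nm). Irreversibility tested by 24 h dialysis against Tris-HCl pH 9.0.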

[2] = Ratio of Kinetic constant (Kcat) / Inactivation constant (Kinact) of the MAO B
In short: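 Bovine MAO B. For kcat, the enzyme was incubated for 1–2 min at 25 °C with several substrate concentrations in 100 mM Tris-HCl, pH 9.00. H2O2 was read as A596 after leuco crystal violet, peroxidase and pH 4.5 acetate were added, and kcat was taken from Hanes plots. For kinact, enzyme was incubated with varied inactivator concentrations (Tris-HCl, pH 9.00, 25 °C), and aliquots were assayed periodically.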

[3] = target: T1, Amine oxidase [flavin-containing] B; test: Kinetic constant (KI) was calculated by inhibition of monoamino oxidase B (MAO B); in short: as §1
[4] = target: T1, Amine oxidase [flavin-containing] B; test: Kinetic constant (KI) was calculated by inhibition of monoamino oxidase B (MAO B); Inactive; in short: as §1
[5] = target: T1, Amine oxidase [flavin-containing] B; test: Kinetic constant was calculated by inhibition of monoamino oxidase B (MAO B); Inactive; in short: as §1
[6] = Ratio of Kinetic constant (Kcat) / Inactivation constant (Kinact) of the MAO B; Inactive
In short: (§2)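 Turnover from H2O2 release: bovine MAO B with amine at several concentrations in 100 mM Tris-HCl pH 9.00, 25 °C, 90 s (1–2 min for some); leuco crystal violet/horseradish peroxidase in acetate pH 4.5 added, A596 converted via extinction coefficient. Km and kcat from Hanes plots; ratio is kcat over kinact from time-dependent inactivation.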

[7] = Ratio is Kinetic constant (Kcat) / Inactivation constant (Kinact) of the MAO B; in short: as §2

| SMILES | Ki [1] | Ratio [2] | Ki [3] | Ki [4] | Ki [5] | Ratio [6] | Ratio [7] |
| --- | --- | --- | --- | --- | --- | --- | --- |
| CCCCCNCC(=O)OCC | 2 mM | 4435 | 14.2 mM |  |  |  |  |
| CCCCCNCC(=O)O |  |  |  | Not Active | Not Active | Not Active |  |

Second part, the molecule after the results:

| Ki [1] | Ratio [2] | Ki [3] | Ki [4] | Ki [5] | Ratio [6] | Ratio [7] | SMILES |
| --- | --- | --- | --- | --- | --- | --- | --- |
| 4.94 mM |  | 14 mM |  |  |  | 3394 | CCCCCNCC#N |
| 4.94 mM |  | 5.79 mM |  |  |  | 9091 | CCCCCNCCC#N |
| 1.08 mM | 26289 | 0.94 mM |  |  |  |  | CCCCCNCC(N)=O [MILACEMIDE] |
